13 compounds from ChEMBL document CHEMBL1681721, “Synthesis, in vitro antimalarial and cytotoxicity of artemisinin-aminoquinoline hybrids” (Bioorg Med Chem Lett, 2011) can be followed below.

Data set [1] can be described thus: Selectivity index, ratio of IC50 for CHO cells to IC50 for chloroquine-sensitive Plasmodium falciparum D10. In kind it is toxicity, cell-based. The settings on record: hamster; for Selectivity Index: cho; for selectivity ratio: CHO cells, read-out: Selectivity Index. A digest of the protocol:
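Calculated as IC50 (CHO, MTT assay) / IC50 (P. falciparum D10), using IC50s measured in this work.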

The test system of another data set is CHO. Kind of data set: Cytotoxicity against CHO cells by MTT assay. In kind it is cell-based, Cricetulus griseus. A digest of the protocol:
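MTT viability assay on Chinese hamster ovary (CHO) cells, with emetine as the reference drug. IC50 is the average of n data sets.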
(Tetrazolium assays rely on reduction of a dye to a coloured formazan, in cell work by metabolically active cells.)

Data set [2] concerns Plasmodium falciparum. In words: Resistance index, ratio of IC50 for chloroquine-resistant Plasmodium falciparum Dd2 to IC50 for chloroquine-sensitive Plasmodium falciparum D10. In kind it is functional. A digest of the protocol: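 Calculated as IC50 (Dd2) / IC50 (D10), using IC50s from the parallel in vitro assays on both P. falciparum strains.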
Data set [3] relates to Plasmodium falciparum. In words: Antiplasmodial activity against chloroquine-sensitive Plasmodium falciparum D10 by lactate dehydrogenase assay. In kind it is functional, organism-based. A digest of the protocol:
(§1)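 IC50s measured in vitro against P. falciparum D10 (chloroquine-sensitive) and Dd2 (chloroquine-resistant). Compounds insoluble in the test medium were added as suspensions in DMSO. Chloroquine served as the reference antimalarial. Values are averages over n data sets.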

For data set [4], the system named is Plasmodium falciparum. In words: Antiplasmodial activity against chloroquine-resistant Plasmodium falciparum Dd2 by lactate dehydrogenase assay. In kind it is functional, organism-based. A digest of the protocol: as §1
For data set [5], the system named is Plasmodium falciparum. Kind of data set: Ratio of chloroquine IC50 to compound IC50 for chloroquine-resistant Plasmodium falciparum Dd2. In kind it is functional.

Structures are written as SMILES.

Consider `C[C@H]1[C@@H](OCCNCCNc2ccnc3cc(Cl)ccc23)O[C@@H]2O[C@@]3(C)CC[C@H]4[C@H](C)CC[C@@H]1[C@@]24OO3`, for which, in data set [1], the “Selectivity Index” value amounted to 391. For the same compound, the IC50 (usually the concentration that gives 50% inhibition) with CHO (cho) was determined as 33000 nM; with Plasmodium falciparum [3] it was 84.6 nM; with Plasmodium falciparum [4] it was 153 nM. Also, the “Ratio IC50” value in the data set with Plasmodium falciparum [2] is recorded as 2.
For `C[C@H]1[C@@H](OCCNCCNc2ccnc3cc(Cl)ccc23)O[C@@H]2O[C@@]3(C)CC[C@H]4[C@H](C)CC[C@@H]1[C@@]24OO3.O=C(O)C(=O)O` the same measures were 77, 1640 nM, 21.5 nM, 25.7 nM and 1.
For `C[C@H]1[C@@H](OCCNCCCNc2ccnc3cc(Cl)ccc23)O[C@@H]2O[C@@]3(C)CC[C@H]4[C@H](C)CC[C@@H]1[C@@]24OO3` the same measures were 317, 37300 nM, 118 nM, 183 nM and 2.
In the case of `C[C@H]1[C@@H](OCCNCCCNc2ccnc3cc(Cl)ccc23)O[C@@H]2O[C@@]3(C)CC[C@H]4[C@H](C)CC[C@@H]1[C@@]24OO3.O=C(O)C(=O)O`, the “Selectivity Index” value in data set [1] is 12. For the same compound, the IC50 with CHO (cho) was 170 nM; with Plasmodium falciparum [3], 14.3 nM; in the data set with Plasmodium falciparum [4], 19.8 nM. Further, the “Ratio IC50” value in the data set with Plasmodium falciparum [2] is recorded as 1.
Consider `C[C@H]1[C@@H](OCCNc2ccc(Nc3ccnc4cc(Cl)ccc34)cc2)O[C@@H]2O[C@@]3(C)CC[C@H]4[C@H](C)CC[C@@H]1[C@@]24OO3`, for which, in the data set with Plasmodium falciparum [2], the “Ratio IC50” value was 2. In addition, the values for the concentration for half-maximal inhibition (IC50) in the data set with Plasmodium falciparum [3] and in the data set on Plasmodium falciparum [4] were 30.4 nM and 69.2 nM, respectively.
In the case of `C[C@H]1[C@@H](OCCNc2ccc(Nc3ccnc4cc(Cl)ccc34)cc2)O[C@@H]2O[C@@]3(C)CC[C@H]4[C@H](C)CC[C@@H]1[C@@]24OO3.O=C(O)C(=O)O`, the selectivity ratio in data set [1] stood at 2040. The IC50 amounted to 35200 nM with CHO (Cricetulus griseus, CHO); 17.2 nM with Plasmodium falciparum [3] (Plasmodium falciparum, D10); 30.2 nM in the data set on Plasmodium falciparum [4]. In addition, the “Ratio IC50” value in the data set on Plasmodium falciparum [2] is recorded as 2.
Consider `CC(CNc1ccnc2cc(Cl)ccc12)NCCO[C@H]1O[C@@H]2O[C@@]3(C)CC[C@H]4[C@H](C)CC[C@@H]([C@H]1C)[C@@]24OO3` (stereo not given in full), for which the selectivity ratio in data set [1] was found to be 279. Further, the entries for the “Ratio IC50” value with Plasmodium falciparum [5] and in the data set with Plasmodium falciparum [2] were 9 and 1, respectively. Moreover, the IC50 stood at 3390 nM in the data set on CHO (cho), 12.2 nM in the data set with Plasmodium falciparum [3] and 17.1 nM in the data set with Plasmodium falciparum [4].
Regarding `CC(CNc1ccnc2cc(Cl)ccc12)NCCO[C@H]1O[C@@H]2O[C@@]3(C)CC[C@H]4[C@H](C)CC[C@@H]([C@H]1C)[C@@]24OO3.O=C(O)C(=O)O` (stereo not given in full), the “Selectivity Index” value in data set [1] came out at 184. The “Ratio IC50” value is given as 7 in the data set on Plasmodium falciparum [5] and 1 in the data set with Plasmodium falciparum [2]. The IC50 is 2750 nM in the data set on CHO (Cricetulus griseus, CHO); 14.9 nM in the data set on Plasmodium falciparum [3] (Plasmodium falciparum, D10); 20.8 nM in the data set on Plasmodium falciparum [4] (Plasmodium falciparum, Dd2).
Consider `C[C@H]1[C@@H](OCCN2CCN(c3ccnc4cc(Cl)ccc34)CC2)O[C@@H]2O[C@@]3(C)CC[C@H]4[C@H](C)CC[C@@H]1[C@@]24OO3`, for which the selectivity ratio in data set [1] was 193. The IC50 with CHO (Cricetulus griseus, CHO) is 5920 nM; in the data set on Plasmodium falciparum [3] (Plasmodium falciparum, D10), 30.7 nM; in the data set on Plasmodium falciparum [4] (Plasmodium falciparum, Dd2), 68.5 nM. For the same compound, the “Ratio IC50” value with Plasmodium falciparum [2] is 2.
As for `C[C@H]1[C@@H](OCCN2CCN(CCNc3ccnc4cc(Cl)ccc34)CC2)O[C@@H]2O[C@@]3(C)CC[C@H]4[C@H](C)CC[C@@H]1[C@@]24OO3`, in the data set with Plasmodium falciparum [2], the “Ratio IC50” value worked out at 1. Moreover, the values for the IC50 in the data set on Plasmodium falciparum [3] and with Plasmodium falciparum [4] were 201 nM and 276 nM, respectively.
For `C[C@H]1[C@@H](OCCN2CCN(CCNc3ccnc4cc(Cl)ccc34)CC2)O[C@@H]2O[C@@]3(C)CC[C@H]4[C@H](C)CC[C@@H]1[C@@]24OO3.O=C(O)C(=O)O`, in data set [1], the selectivity ratio came out at 80. Further, the IC50 in the data set with CHO (Cricetulus griseus, CHO) was determined as 2320 nM; in the data set on Plasmodium falciparum [3], 29 nM; in the data set with Plasmodium falciparum [4] it was 29.2 nM. The “Ratio IC50” value in the data set with Plasmodium falciparum [2] is on record as 1.
As for `C[C@H]1[C@@H](O)O[C@@H]2O[C@@]3(C)CC[C@H]4[C@H](C)CC[C@@H]1[C@@]24OO3` [ARTENIMOL], in the data set on Plasmodium falciparum [2], the “Ratio IC50” value came out at 0.4.
`CC[C@H]1CN2CCc3cc(OC)c(OC)cc3[C@@H]2C[C@@H]1C[C@H]1NCCc2cc(OC)c(OC)cc21` [EMETINE] returned an IC50 in the data set with CHO (Cricetulus griseus, CHO) of 190 nM.
